Data published in ChEMBL document CHEMBL3259717, “Synthetic calanolides with bactericidal activity against replicating and nonreplicating Mycobacterium tuberculosis” (J Med Chem, 2014).
In brackets after ≈: the same amount, converted by molar mass.

What was measured:
[1] = Selectivity index, ratio of LD50 for human HepG2 cells to MIC90 for replicating form of Mycobacterium tuberculosis mc'2 6220; assay type: toxicity, cell-based; conditions: read-out: Selectivity Index
Method in brief: (§1)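 HepG2 in DMEM with 10% FBS, pyruvate, glutamine, HEPES and nonessential amino acids, seeded 3000 cells/well in 384-well plates. Compound for 2 days at 1% final DMSO. ATP read by CellTiter-Glo luminescence. LD50 = 50% drop in ATP signal vs DMSO. SI = LD50/MIC90 against replicating Mtb.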

[2] = Cytotoxicity against human HepG2 cells assessed as decrease in ATP signal after 2 days by CellTiter-Glo assay; assay type: cell-based; conditions: read-out: LD50; method in brief: as §1
[3] = tested on: Mycobacterium tuberculosis; assay: Antibacterial activity against non-replicating form of Mycobacterium tuberculosis MC2 6220 assessed as growth inhibition after 3 days by high-throughput screening assay; assay type: functional; conditions: MC2 6220, 72 h
Method in brief: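 Log-phase mc26220 washed in PBS/tyloxapol, resuspended in Sauton's-based NR medium (butyrate, 0.5 mM NaNO2, pH 5.0) at OD580 0.1. Compound exposure 3 days at 37 °C, 1% O2, 5% CO2. Then R medium added (5-fold dilution), 7 days outgrowth at 20% O2. OD580 read; MIC90 = 90% inhibition vs DMSO.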

[4] = tested on: Mycobacterium tuberculosis; assay: Antibacterial activity against replicating form of Mycobacterium tuberculosis MC2 6220 assessed as growth inhibition after 7 days by high-throughput screening assay; assay type: functional; conditions: MC2 6220, 168 h
Method in brief: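 Attenuated Mtb mc26220 ΔpanCDΔlysA in 7H9 with glycerol, tyloxapol, OADC, casein amino acids, 240 μg/mL L-lysine, 24 μg/mL pantothenate. Mid-log cells diluted to OD580 0.01 in 384-well plates, compound in DMSO, 7 days at 37 °C, 20% O2, 5% CO2. OD580 read; MIC90 = 90% growth inhibition vs DMSO.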

| SMILES | selectivity ratio [1] | CC50 at 48 h [2] [µg/mL] | MIC90 [3] [µg/mL] | MIC90 [4] [µg/mL] |
| --- | --- | --- | --- | --- |
| CCCc1cc(=O)oc2c1c(OC)cc1oc([N+](=O)[O-])cc12 | > 2 | 0.3 (≈ 0.989 µM) | < 0.2 | < 0.2 |
| CC1(C)C=Cc2c(c3c(CN4CCOCC4)cc(=O)oc3c3cc([N+](=O)[O-])oc23)O1 | > 5 | 1 (≈ 2.42 µM) | < 0.2 | < 0.2 |
| CCCc1cc(=O)oc2cc(N3CCN(C(=O)C(C)CC)CC3)c3c(c12)OC(C)(C)C=C3 (stereo unspecified) | < 1 | 22 (≈ 50.2 µM) | > 22 | > 22 |
| CCCc1cc(=O)oc2c3c(c4c(c12)OC(C)(C)C=C4)O[C@H]([N+](=O)[O-])[C@H]3O (relative stereo) | > 11 | 3 (≈ 8.04 µM) | < 0.2 | < 0.2 |
| Cc1c(F)c(=O)oc2c1c1c(c3oc([N+](=O)[O-])cc32)C=CC(C)(C)O1 | > 510 | > 50 | 0.2 (≈ 0.579 µM) | < 0.1 |
| CCCc1cc(=O)oc2cc(OCCN3CCCC3)c3c(c12)OC(C)(C)C=C3 | 1 | 19 (≈ 49.5 µM) | > 19 | 19 (≈ 49.5 µM) |
| CCCc1cc(=O)oc2cc(C#Cc3ccc(F)cc3)c3c(c12)OC(C)(C)C=C3 | – | > 19 | > 19 | > 19 |
| CCCc1cc(=O)oc2c3c(cc(OCCN4CCOCC4)c12)O[C@H]([N+](=O)[O-])[C@H]3C (racemic) | – | > 21 | > 21 | > 21 |
| CCCc1cc(=O)oc2c1c(OCCN1CCOCC1)cc1oc([N+](=O)[O-])c(C(C)C)c12 | < 1 | 22 (≈ 49.5 µM) | > 22 | > 22 |
| CCCc1cc(=O)oc2c1c(OCCN1CCOCC1)cc1oc([N+](=O)[O-])c(COC(C)=O)c12 | < 0.3 | < 0.3 | 3 (≈ 6.32 µM) | 1 (≈ 2.11 µM) |
| CCCc1cc(=O)oc2c(C(=O)O)c(O)c3c(c12)OC(C)(C)C=C3 | – | > 17 | > 17 | > 17 |
| CCCc1cc(=O)oc2c1c(OCCN1CCCC1)cc1oc([N+](=O)[O-])cc12 | > 5 | 1 (≈ 2.59 µM) | < 0.2 | < 0.2 |
| O=c1oc2c3c(cc(OCCN4CCOCC4)c2c2c1CCCC2)O[C@H]([N+](=O)[O-])[C@H]3O (racemic) | > 0.3 | 0.4 (≈ 0.925 µM) | < 1 | < 1 |
| CCCc1cc(=O)oc2c1c1c(c3oc([N+](=O)[O-])cc32)C=CC(c2ccccc2)O1 (stereo unspecified) | 0.1 | 3 (≈ 7.44 µM) | 6 (≈ 14.9 µM) | 20 (≈ 49.6 µM) |
| CCCc1cc(=O)oc2cc(OC3CCCCC3)c3c(c12)OC(C)(C)C=C3 | – | > 18 | > 18 | > 18 |
| Cc1c(F)c(=O)oc2c1c1c(c3oc([N+](=O)[O-])cc32)CCC(C)(C)O1 | > 64 | > 50 | 2 (≈ 5.76 µM) | 0.8 (≈ 2.3 µM) |
| CCCc1cc(=O)oc2c1c(OCCN1CCOCC1)cc1[nH]c([N+](=O)[O-])cc12 | < 0.5 | 25 (≈ 62.3 µM) | > 50 | > 50 |
| CCCc1cc(=O)oc2cc(N3CCN(C(=O)Nc4ccc(C(C)C)cc4)CC3)c3c(c12)OC(C)(C)C=C3 | – | > 26 | > 26 | > 26 |
| O=C(OCCOc1cc2c(c3oc(=O)c4c(c13)CCCC4)[C@H](O)[C@@H]([N+](=O)[O-])O2)c1cnccn1 (racemic) | > 0.3 | 0.4 (≈ 0.852 µM) | < 1 | < 1 |
| CCCc1cc(=O)oc2cc(N3CCN(C(=O)Nc4ccc(OC(F)(F)F)cc4)CC3)c3c(c12)OC(C)(C)C=C3 | – | > 28 | > 28 | > 28 |
| CC1(C)C=Cc2c(c3c(CN4CCSCC4)cc(=O)oc3c3cc([N+](=O)[O-])oc23)O1 | > 5 | 1 (≈ 2.33 µM) | < 0.3 | < 0.3 |
| CCCc1cc(=O)oc2cc(OCCN3CCOCC3)c3c(c12)OC(C)(C)C=C3 | – | 20 (≈ 50.1 µM) | > 20 | 20 (≈ 50.1 µM) |
| CCCc1cc(=O)oc2cc(N3CCN(C(=O)Nc4ccc(F)c(Cl)c4)CC3)c3c(c12)OC(C)(C)C=C3 | – | > 26 | > 26 | > 26 |
| CCCc1cc(=O)oc2cc(OC(C)C)c3c(c12)OC(C)(C)C=C3 | – | > 16 | > 16 | > 16 |
| CCCc1cc(=O)oc2cc(C#Cc3ccc(OC)cc3)c3c(c12)OC(C)(C)C=C3 | – | > 20 | > 20 | > 20 |
| Cc1cc(=O)oc2cc(-c3ccc([N+](=O)[O-])o3)c3c(c12)OC(C)(C)C=C3 | – | > 18 | > 18 | > 18 |
| CCCc1cc(=O)oc2cc(N3CCN(C(=O)Nc4ccc(C#N)cc4)CC3)c3c(c12)OC(C)(C)C=C3 | – | > 25 | > 25 | > 25 |

| SMILES | selectivity ratio [1] | CC50 at 48 h [2] [µg/mL] | MIC90 [3] [µg/mL] | MIC90 [4] [µg/mL] |
| --- | --- | --- | --- | --- |
| CCCc1cc(=O)oc2cc(C#CCO)c3c(c12)OC(C)(C)C=C3 | – | > 16 | > 16 | > 16 |
| CCCc1cc(=O)oc2cc(NC(=O)Nc3ccc(F)cc3)c3c(c12)OC(C)(C)C=C3 | – | – | > 21 | > 21 |
| CCCc1cc(=O)oc2c3c(c4c(c12)OC(C)(C)C=C4)OC(C)(OC(C)=O)C3=O (stereo unspecified) | – | – | > 20 | > 20 |
| CCCc1cc(=O)oc2cc(C#CCOc3ccc(F)cc3)c3c(c12)OC(C)(C)C=C3 | – | > 21 | > 21 | > 21 |
| CCCc1cc(=O)oc2cc(C#Cc3ccccn3)c3c(c12)OC(C)(C)C=C3 | – | > 19 | > 19 | > 19 |
| CCCc1cc(=O)oc2c3c(cc(OCCO)c12)O[C@H]([N+](=O)[O-])[C@H]3O (racemic) | – | < 1 | < 1 | < 1 |
| CCCc1cc(=O)oc2cc(OC3CCN(C(=O)Nc4ccc(F)cc4)CC3)c3c(c12)OC(C)(C)C=C3 | – | – | > 24 | > 24 |
| CCCc1cc(=O)oc2cc(OCCCO)c3c(c12)OC(C)(C)C=C3 | – | – | > 17 | > 17 |
| CCCc1cc(=O)oc2cc(NC(=O)Nc3cccc4ccccc34)c3c(c12)OC(C)(C)C=C3 | – | – | > 23 | > 23 |
| CCCc1cc(=O)oc2cc(OC3CCCC3)c3c(c12)OC(C)(C)C=C3 | – | > 23 | > 23 | > 23 |
| CCCc1cc(=O)oc2cc(N3CCN(C(=O)Nc4ccccc4Oc4ccccc4)CC3)c3c(c12)OC(C)(C)C=C3 | – | > 28 | > 28 | > 28 |
| CCCc1cc(=O)oc2cc(N3CCN(C(=O)NCc4ccccc4)CC3)c3c(c12)OC(C)(C)C=C3 | – | > 24 | > 24 | > 24 |
| CCCc1cc(=O)oc2c3c(cc(OCCOC(=O)c4cnccn4)c12)O[C@H]([N+](=O)[O-])[C@H]3O (racemic) | – | < 1 | < 1 | < 1 |
| CCCc1cc(=O)oc2cc(NCc3cccc(F)c3)c3c(c12)OC(C)(C)C=C3 | – | – | > 20 | > 20 |
| CCCc1c(F)c(=O)oc2c1c1c(c3oc([N+](=O)[O-])cc32)C=CC(C)(C)O1 | – | – | 19 (≈ 50.9 µM) | 19 (≈ 50.9 µM) |
| CCCc1cc(=O)oc2cc(Nc3ccccc3)c3c(c12)OC(C)(C)C=C3 | – | – | > 18 | > 18 |
| CCCc1cc(=O)oc2c(C(=O)N3CCOCC3)c(O)c3c(c12)OC(C)(C)C=C3 | – | > 20 | > 20 | > 20 |
| CCCc1cc(=O)oc2cc(N3CCN(C(=O)Nc4ccc(OC)cc4)CC3)c3c(c12)OC(C)(C)C=C3 | – | > 25 | > 25 | > 25 |
| CCCc1cc(=O)oc2c3c(c4c(c12)OC(C)(C)C=C4)OC(OC(C)=O)C3=O (stereo unspecified) | – | – | 6 (≈ 15.6 µM) | > 100 |
| CCCc1cc(=O)oc2c(C(=O)CC)c(N3CCN(c4ccncc4)CC3)c3c(c12)OC(C)(C)C=C3 | – | – | > 24 | > 24 |
| CCCc1cc(=O)oc2cc(C#Cc3ccc(C)cc3)c3c(c12)OC(C)(C)C=C3 | – | > 19 | > 19 | > 19 |
| CCCCCCCNC(=O)N1CCN(c2cc3oc(=O)cc(CCC)c3c3c2C=CC(C)(C)O3)CC1 | – | > 25 | > 25 | > 25 |
| CCCc1cc(=O)oc2cc(NCc3ccc(F)cc3)c3c(c12)OC(C)(C)C=C3 | – | – | > 20 | > 20 |
| CCCc1cc(=O)oc2cc(N3CCN(C(=O)Nc4ccc(F)cc4)CC3)c3c(c12)OC(C)(C)C=C3 | – | > 25 | > 25 | > 25 |
| CCCc1cc(=O)oc2cc(N3CCN(C(=O)Nc4ccc(C(F)(F)F)cc4)CC3)c3c(c12)OC(C)(C)C=C3 | – | > 27 | > 27 | > 27 |
| CCCc1cc(=O)oc2cc(OC3CCN(C(=O)NCc4ccccc4)CC3)c3c(c12)OC(C)(C)C=C3 | – | > 25 | > 25 | > 25 |
| CCCc1cc(=O)oc2cc(N3CCN(C(=O)NC4CCCCC4)CC3)c3c(c12)OC(C)(C)C=C3 | – | > 24 | > 24 | > 24 |
